Test results taken from ChEMBL document CHEMBL1123502, “Synthesis of [[(naphthalenylmethoxy)- and [[(quinolinylmethoxy)phenyl]amino]oxoalkanoic acid esters. A novel series of leukotriene D4 antagonists and 5-lipoxygenase inhibitors” (J Med Chem, 1986).

Experiments:
[1] = biological target: T1, Polyunsaturated fatty acid 5-lipoxygenase (Rattus norvegicus, UniProt P12527); test: Inhibition of rat polymorphonuclear leukocyte (PMN) 5-Lipoxygenase in vitro
T1 sequence (P12527 whole entry): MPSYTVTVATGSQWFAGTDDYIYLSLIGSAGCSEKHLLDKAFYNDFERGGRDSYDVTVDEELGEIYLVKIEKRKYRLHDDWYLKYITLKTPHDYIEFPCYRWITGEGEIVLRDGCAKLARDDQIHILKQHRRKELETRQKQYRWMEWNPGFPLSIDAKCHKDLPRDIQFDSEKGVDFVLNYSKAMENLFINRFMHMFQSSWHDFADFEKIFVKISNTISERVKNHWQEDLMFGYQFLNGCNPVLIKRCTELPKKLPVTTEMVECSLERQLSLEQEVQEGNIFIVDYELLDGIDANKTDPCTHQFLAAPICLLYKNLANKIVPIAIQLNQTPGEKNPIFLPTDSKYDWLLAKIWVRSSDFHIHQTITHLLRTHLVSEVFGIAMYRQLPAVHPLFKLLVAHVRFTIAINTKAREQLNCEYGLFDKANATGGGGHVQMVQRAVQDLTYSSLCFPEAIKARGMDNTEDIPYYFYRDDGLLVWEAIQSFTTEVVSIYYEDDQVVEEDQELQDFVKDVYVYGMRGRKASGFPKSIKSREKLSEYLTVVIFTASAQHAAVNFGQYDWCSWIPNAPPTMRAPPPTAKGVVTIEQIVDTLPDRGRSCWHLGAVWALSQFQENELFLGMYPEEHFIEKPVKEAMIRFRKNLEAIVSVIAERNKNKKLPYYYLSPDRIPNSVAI
How it was run: (§1)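 Peritoneal PMNs came from female Wistar rats 24 h after ip 6% glycogen. Cells at 2×10^7/mL in HBSS with Ca2+/Mg2+ and 10 mM L-cysteine were preincubated with drug or vehicle for 10 min at 37 °C. The reaction was stopped with ice-cold water and acidified to pH 3.5, and LO and CO products were ether-extracted. IC50 per metabolite came from nonlinear regression.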

[2] = In vivo inhibition of LTD4-induced bronchospasm in guinea pig at dose of 50 mg/kg; conditions: Cavia porcellus
[3] = test system: Cavia porcellus; test: Compound was evaluated in vivo for the percent inhibition of Ovalbumin-induced (OA) bronchospasm in guinea pig at dose of 50 mg/kg id; assay type: functional; conditions: route intraduodenal
How it was run: (§2)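 Male Hartley guinea pigs (350-600 g) were sensitized with ovalbumin (5 mg ip plus 5 mg sc) and used 3-5 weeks later. They were anesthetized with pentobarbital, ventilated, and given indomethacin (10 mg/kg iv, 9 min before challenge) and chlorpheniramine (1.0 mg/kg iv, 1 min later). Drug was given id (or as noted) 10 min before 1% aerosolized ovalbumin; controls received saline. Overflow volume at 1, 3 and 5 min was taken as % of maximal bronchoconstriction and converted to % inhibition.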

[4] = biological target: Cyclooxygenase (Rattus norvegicus) (UniProt P35355+Q63921); test: In vitro inhibition of rat polymorphonuclear leukocyte (PMN) Prostaglandin G/H synthase at 100 uM
[5] = biological target: T2, Polyunsaturated fatty acid 5-lipoxygenase (Rattus norvegicus) (UniProt P12527); test: In vitro inhibition of rat polymorphonuclear leukocyte (PMN) 5-Lipoxygenase at 100 uM
T2 sequence (whole entry): T1 sequence (P12527 whole entry)

[6] = biological target: T3, Cyclooxygenase (Rattus norvegicus, UniProt P35355+Q63921); test: In vitro inhibition of rat polymorphonuclear leukocyte (PMN) Prostaglandin G/H synthase; assay type: protein assay; how it was run: as §1
T3 sequence (P35355 whole entry): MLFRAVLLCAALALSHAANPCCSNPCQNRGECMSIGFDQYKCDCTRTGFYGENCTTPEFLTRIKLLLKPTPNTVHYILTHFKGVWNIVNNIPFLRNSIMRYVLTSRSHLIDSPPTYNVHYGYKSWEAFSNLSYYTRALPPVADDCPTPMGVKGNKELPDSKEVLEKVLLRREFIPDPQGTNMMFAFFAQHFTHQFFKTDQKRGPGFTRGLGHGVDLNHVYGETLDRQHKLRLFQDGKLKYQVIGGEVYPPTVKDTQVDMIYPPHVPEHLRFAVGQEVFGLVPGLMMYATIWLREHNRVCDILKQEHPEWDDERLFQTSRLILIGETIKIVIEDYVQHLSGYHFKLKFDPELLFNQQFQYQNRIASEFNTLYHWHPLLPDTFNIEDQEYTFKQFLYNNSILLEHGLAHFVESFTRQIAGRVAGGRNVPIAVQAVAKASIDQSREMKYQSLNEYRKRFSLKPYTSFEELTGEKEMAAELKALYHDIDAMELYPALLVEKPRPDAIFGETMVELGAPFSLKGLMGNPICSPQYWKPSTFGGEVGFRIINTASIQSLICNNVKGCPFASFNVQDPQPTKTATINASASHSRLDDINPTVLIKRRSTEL
T3 sequence (Q63921 whole entry): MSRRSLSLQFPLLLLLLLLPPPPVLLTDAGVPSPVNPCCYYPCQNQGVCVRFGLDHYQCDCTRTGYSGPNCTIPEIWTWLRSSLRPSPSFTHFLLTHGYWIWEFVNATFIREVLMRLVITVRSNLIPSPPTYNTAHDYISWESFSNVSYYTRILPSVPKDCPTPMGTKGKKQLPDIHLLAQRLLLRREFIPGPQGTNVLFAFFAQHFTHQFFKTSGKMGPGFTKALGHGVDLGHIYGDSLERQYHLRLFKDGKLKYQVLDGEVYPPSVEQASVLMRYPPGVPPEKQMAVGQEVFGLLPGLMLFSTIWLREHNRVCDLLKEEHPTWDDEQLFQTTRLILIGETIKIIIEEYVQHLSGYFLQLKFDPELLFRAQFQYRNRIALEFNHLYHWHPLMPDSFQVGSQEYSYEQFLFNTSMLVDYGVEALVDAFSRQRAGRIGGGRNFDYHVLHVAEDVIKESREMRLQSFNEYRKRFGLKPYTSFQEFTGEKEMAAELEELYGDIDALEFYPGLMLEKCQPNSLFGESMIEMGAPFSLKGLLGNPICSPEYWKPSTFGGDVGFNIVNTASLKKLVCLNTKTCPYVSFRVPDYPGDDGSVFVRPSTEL

[7] = test system: Cavia porcellus; test: Compound was evaluated in vivo for the percent inhibition of LTD4-induced bronchospasm in guinea pig at dose of 10 mg/kg iv; assay type: functional
How it was run: (§3)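 Male guinea pigs (350-600 g) were anesthetized with pentobarbital sodium (50 mg/kg ip), cannulated and artificially ventilated, and spontaneous respiration arrested with pentobarbital (15 mg/kg iv). Indomethacin (10 mg/kg iv) was given 9 min before challenge. Drug was given id (or as noted) 10 min before iv LTD4 (0.3-1 μg/kg); controls received saline. Overflow volume at 1, 3 and 5 min was taken as % of maximal bronchoconstriction and converted to % inhibition versus control.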

[8] = test system: Cavia porcellus; test: Compound was evaluated in vivo for the percent inhibition of Ovalbumin-induced (OA) bronchospasm in guinea pig at dose of 10 mg/kg iv; assay type: functional; how it was run: as §2
[9] = species: Cavia porcellus; test: Compound was evaluated for its effect on LTD4-induced contraction of guinea pig trachea; percentage of maximal response of tissue to carbachol; assay type: functional
How it was run: (§4)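 Isolated guinea pig tracheal spiral strips were contracted with LTC4 or LTD4, with antagonist at 3×10^-6 M versus untreated control. Responses are expressed as percentage of the tissue's maximal response to carbachol (1 mM). Potency is given as -log of the agonist concentration (M) giving a half-maximal response. pKB = -log([B]/(dose ratio - 1)), where dose ratio = treated ED50 ÷ control ED50. Control vs treated compared by unpaired Student's t test.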

[10] = species: Cavia porcellus; test: Compound was evaluated for its effect on LTC4-induced contraction of guinea pig trachea; assay type: functional; how it was run: as §4
[11] = species: Cavia porcellus; test: Compound was evaluated for its effect on LTD4-induced contraction of guinea pig trachea; assay type: functional; how it was run: as §4
[12] = species: Cavia porcellus; test: Compound was evaluated for its effect on LTC4-induced contraction of guinea pig trachea; percentage of maximal response of tissue to carbachol; assay type: functional; how it was run: as §4
[13] = test system: Cavia porcellus; test: Compound was evaluated in vivo for the percent inhibition of Ovalbumin-induced (OA) bronchospasm in guinea pig at dose of 100 mg/kg id; assay type: functional; conditions: route intraduodenal; how it was run: as §2
[14] = test system: Cavia porcellus; test: Compound was evaluated in vivo for the percent inhibition of LTD4-induced bronchospasm in guinea pig at dose of 50 mg/kg id; assay type: functional; conditions: route intraduodenal; how it was run: as §3

SMILES | IC50 [1] [µM] | inhibition [2] [%] | inhibition [4] [%] | further results
COC(=O)CCC(=O)Nc1cccc(OCc2ccc3ccccc3n2)c1 | 28 | 86 | < 50 | inhibition in vivo at 50 mg/kg [3]: 43%
COC(=O)CC(=O)Nc1cccc(OCc2ccc3ccccc3n2)c1 | 24.6 | – | < 50 | inhibition in vivo at 50 mg/kg [3]: 57%
O=C(O)CCC(=O)Nc1cccc(OCc2ccc3ccccc3n2)c1 | – | 66 | – | inhibition in vivo at 50 mg/kg [3]: -20%; inhibition [5]: < 50%
COC(=O)CCC(=O)Nc1ccc(OCc2ccc3ccccc3c2)cc1 | – | 12 | – | inhibition [5]: < 50%
COC(=O)CCNC(=O)c1cccc(OCc2ccc3ccccc3c2)c1 | 29.5 | – | < 50 | –
N#CCCNC(=O)c1cccc(OCc2ccc3ccccc3c2)c1 | – | – | – | inhibition [5]: < 50%
COC(=O)CCC(=O)Nc1cc(OCc2ccc3ccccc3n2)ccc1C | 7.6 | 23 | < 50 | –
COC(=O)CC(=O)Nc1cccc(OCc2ccc3ccccc3c2)c1 | 9.5 | – | < 50 | –
COC(=O)CCC(=O)Nc1cccc(OCc2ccc3ccc(C)cc3n2)c1 | – | -6.1 | < 50 | inhibition [5]: < 50%
COC(=O)CCC(=O)N(O)c1cccc(OCc2ccc3ccccc3c2)c1 | 0.6 | – | – | IC50 [6]: 7.4 µM; inhibition in vivo at 50 mg/kg [3]: 18%
COC(=O)CCC(=O)Nc1cccc(OCc2ccc3ccccc3n2)c1C | 15.5 | – | < 50 | –
COC(=O)CCC(=O)Nc1cccc(OCc2cccc3cccnc23)c1 | – | – | – | inhibition [5]: < 50%
COC(=O)CCNC(=O)c1cccc(OCc2ccc3ccccc3n2)c1 | 35.2 | -3 | – | –
COC(=O)CCNC(=O)c1cccc(COc2ccc3ccccc3c2)c1 | 60.5 | -6 | – | –
COC(=O)CCCC(=O)Nc1cccc(OCc2ccc3ccccc3n2)c1 | 10.4 | – | – | –
O=C(O)CCNC(=O)c1cccc(OCc2ccc3ccccc3c2)c1 | – | 10 | – | inhibition [5]: < 50%
COC(=O)CCC(=O)Nc1ccc(OCc2ccc3ccccc3n2)cc1 | 2.6 | -7 | < 50 | –
COC(=O)CCC(=O)Nc1cccc(OCc2ccc3ccccc3c2)c1 | 3.2 | – | < 50 | inhibition in vivo at 10 mg/kg [7]: 54%; inhibition in vivo at 10 mg/kg [8]: 10%

SMILES | IC50 [1] [µM] | inhibition [2] [%] | inhibition [4] [%] | further results
COC(=O)CCC(=O)Nc1cccc(Oc2ccc3ccccc3n2)c1 | 26 | 29 | – | inhibition in vivo at 50 mg/kg [3]: -55%
CCCCCC(O)c1cccc(OCc2ccc3ccccc3n2)c1 (stereo not given) | – | – | < 50 | –
COC(=O)CCC(=O)Nc1cccc(COc2ccc3ccccc3c2)c1 | 1.91 | – | < 50 | –
COC(=O)CCC(=O)N(C)c1cccc(OCc2ccc3ccccc3n2)c1 | 14 | 48 | < 50 | inhibition in vivo at 50 mg/kg [3]: 2%
COC(=O)CCCC(=O)Nc1cccc(OCc2ccc3ccccc3c2)c1 | 12.6 | 5 | – | –
COC(=O)CCC(=O)Nc1cccc(OCc2ccc3ccccc3n2)c1C#N | – | -6 | < 50 | inhibition [5]: < 50%
O=C(O)CCC(=O)N(O)c1cccc(OCc2ccc3ccccc3c2)c1 | 15.7 | – | – | inhibition in vivo at 50 mg/kg [3]: -35%
COC(=O)C(=O)Nc1cccc(OCc2ccc3ccccc3c2)c1 | 6.9 | -1 | < 50 | –
COC(=O)CCC(=O)N(O)c1cccc(OCc2ccc3ccccc3n2)c1 | 1.4 | 97 | – | Max contractility [9]: 63%; -Log ED50 [10]: 7.5; pKB [10]: 5.35; IC50 [6]: 40 µM; -Log ED50 [11]: 7.79; pKB [11]: 5.33; inhibition in vivo at 50 mg/kg [3]: 76%; Max contractility [12]: 77%
COC(=O)CCC(=O)Nc1ccccc1OCc1ccc2ccccc2n1 | – | -6 | – | inhibition in vivo at 100 mg/kg [13]: 9%; inhibition [5]: < 50%
COC(=O)CCC(=O)Nc1ccccc1OCc1ccc2ccccc2c1 | 86.2 | – | < 50 | –
COC(=O)CCC(=O)Nc1ccc(NC(=O)CCC(=O)OC)c(OCc2ccc3ccccc3n2)c1 | – | – | – | inhibition in vivo at 50 mg/kg [14]: 18%; inhibition [5]: < 50%
COC(=O)CCC(=O)N(O)c1cccc(COc2ccc3ccccc3c2)c1 | 0.86 | 5 | – | IC50 [6]: 6.1 µM
O=C(O)CCNC(=O)c1cccc(COc2ccc3ccccc3c2)c1 | – | 2 | – | inhibition [5]: < 50%
CCOC(=O)CC(=O)Nc1cccc(OCc2ccc3ccccc3n2)c1 | 19 | – | < 50 | inhibition in vivo at 50 mg/kg [3]: 67%
COC(=O)C(=O)Nc1cccc(OCc2ccc3ccccc3n2)c1 | 5.3 | -2 | < 50 | –
CCOC(=O)CCC(=O)Nc1cccc(OCc2ccc3ccccc3n2)c1 | 12.6 | 95 | < 50 | inhibition in vivo at 50 mg/kg [3]: 6%
